Experimental findings from ChEMBL document CHEMBL1152501, “Mannosylated saponins based on oleanolic and glycyrrhizic acids. Towards synthetic colloidal antigen delivery systems” (2009) are described below.

Assay [1] is described as follows: Immunostimulatory activity in C57BL/6 mouse BMDC assessed as increase in mean fluorescence intensity of MHC class2 expression at 10 ug relative to untreated control. The class given is functional. Summed up: (§1)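 Bone marrow stem cells from C57Bl/6 J mice grown 6 days in IMDM with 5% FBS, penicillin/streptomycin, glutamax, 2-mercaptoethanol and 20 ng/ml GM-CSF, 37 °C, 5% CO2. Seeded at 5 × 10^5 cells/mL and pulsed with formulations holding 10 µg saponin (cholesterol/phosphatidylcholine film hydration); LPS 10 µg/mL positive control. After 48 h, flow cytometry gated on propidium iodide-negative CD11c+ cells. MFI divided by medium-only MFI. Run 1–3 times.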

Assay [2] in a line: Immunostimulatory activity in C57BL/6 mouse BMDC assessed as increase in mean fluorescence intensity of CD86 expression at 10 ug relative to untreated control. The class given is functional. The method in brief:
as §1

Turning to `COC(=O)[C@H]1O[C@@H](O[C@H]2CC[C@]3(C)[C@H]4C(=O)C=C5[C@@H]6C[C@@](C)(C(=O)O)CC[C@]6(C)CC[C@@]5(C)[C@]4(C)CC[C@H]3C2(C)C)[C@H](O[C@@H]2O[C@H](C(=O)O)[C@@H](O)[C@H](O)[C@H]2O)[C@@H](O)[C@@H]1O`, the “fold change (FC)” value in assay [1] worked out at 1.5; in assay [2], 0.9.

With `COC(=O)[C@H]1O[C@@H](O[C@H]2CC[C@]3(C)[C@H]4C(=O)C=C5[C@@H]6C[C@@](C)(C(=O)O[C@@H]7O[C@H](CO)[C@@H](O)[C@H](O)[C@H]7O)CC[C@]6(C)CC[C@@]5(C)[C@]4(C)CC[C@H]3C2(C)C)[C@H](O[C@@H]2O[C@H](C(=O)O)[C@@H](O)[C@H](O)[C@H]2O)[C@@H](O)[C@@H]1O`, the “fold change (FC)” value in assay [1] and in assay [2] was 1.3 each time.

`COC(=O)[C@H]1O[C@@H](O[C@H]2[C@H](O[C@H]3CC[C@]4(C)[C@H]5C(=O)C=C6[C@@H]7C[C@@](C)(C(=O)O)CC[C@]7(C)CC[C@@]6(C)[C@]5(C)CC[C@H]4C3(C)C)O[C@H](C(=O)O)[C@@H](O)[C@@H]2O)[C@H](O)[C@@H](O)[C@@H]1O`: the figures for the “fold change (FC)” value in assay [1] and in assay [2] were 1.4 and 0.9, respectively.

As for `COC(=O)[C@H]1O[C@@H](O[C@H]2[C@H](O[C@H]3CC[C@]4(C)[C@H]5C(=O)C=C6[C@@H]7C[C@@](C)(C(=O)O[C@@H]8O[C@H](CO)[C@@H](O)[C@H](O)[C@H]8O)CC[C@]7(C)CC[C@@]6(C)[C@]5(C)CC[C@H]4C3(C)C)O[C@H](C(=O)O)[C@@H](O)[C@@H]2O)[C@H](O)[C@@H](O)[C@@H]1O`, the entries for the “fold change (FC)” value in assay [1] and in assay [2] were 1.1 and 1, respectively.

Consider `CC1(C)CC[C@]2(C(=O)O[C@H]3O[C@H](CO)[C@@H](O)[C@H](O)[C@@H]3O[C@H]3O[C@H](CO)[C@@H](O)[C@H](O)[C@@H]3O[C@H]3O[C@H](CO)[C@@H](O)[C@H](O)[C@@H]3O)CC[C@]3(C)C(=CC[C@@H]4[C@@]5(C)CC[C@H](O[C@H]6O[C@H](CO)[C@@H](O)[C@H](O)[C@@H]6O[C@H]6O[C@H](CO)[C@@H](O)[C@H](O)[C@@H]6O[C@H]6O[C@H](CO)[C@@H](O)[C@H](O)[C@@H]6O)C(C)(C)[C@@H]5CC[C@]43C)[C@@H]2C1`, for which the “fold change (FC)” value in assay [1] is 1; in assay [2] it was 0.9.

Take `CC1(C)CC[C@]2(C(=O)O[C@H]3O[C@H](CO[C@H]4O[C@H](CO)[C@@H](O)[C@H](O)[C@@H]4O)[C@@H](O)[C@H](O[C@H]4O[C@H](CO)[C@@H](O)[C@H](O)[C@@H]4O)[C@@H]3O)CC[C@]3(C)C(=CC[C@@H]4[C@@]5(C)CC[C@H](O[C@H]6O[C@H](CO[C@H]7O[C@H](CO)[C@@H](O)[C@H](O)[C@@H]7O)[C@@H](O)[C@H](O[C@H]7O[C@H](CO)[C@@H](O)[C@H](O)[C@@H]7O)[C@@H]6O)C(C)(C)[C@@H]5CC[C@]43C)[C@@H]2C1`: the “fold change (FC)” value in assay [1] is given as 1.3; in assay [2], 2.

Consider `CC1(C)CC[C@]2(C(=O)O)CC[C@]3(C)C(=CC[C@@H]4[C@@]5(C)CC[C@H](O[C@H]6O[C@H](CO)[C@@H](O)[C@H](O)[C@@H]6O[C@H]6O[C@H](CO)[C@@H](O)[C@H](O)[C@@H]6O)C(C)(C)[C@@H]5CC[C@]43C)[C@@H]2C1`, for which the results for the “fold change (FC)” value in assay [1] and in assay [2] were 1.6 and 1.2, respectively.

Regarding `COC(=O)[C@H]1O[C@@H](O[C@H]2[C@H](O[C@H]3CC[C@]4(C)[C@H]5C(=O)C=C6[C@@H]7C[C@@](C)(C(=O)O)CC[C@]7(C)CC[C@@]6(C)[C@]5(C)CC[C@H]4C3(C)C)O[C@H](C(=O)OC)[C@@H](O)[C@@H]2O)[C@H](O)[C@@H](O)[C@@H]1O`, the results for the “fold change (FC)” value in assay [1] and in assay [2] were 1.1 and 0.9, respectively.

Consider `CC1(C)CC[C@]2(C(=O)O)CC[C@]3(C)C(=CC[C@@H]4[C@@]5(C)CC[C@H](O[C@H]6O[C@H](CO)[C@@H](O)[C@H](O)[C@@H]6O[C@H]6O[C@H](CO)[C@@H](O)[C@H](O)[C@@H]6O[C@H]6O[C@H](CO)[C@@H](O)[C@H](O)[C@@H]6O)C(C)(C)[C@@H]5CC[C@]43C)[C@@H]2C1`, for which the “fold change (FC)” value in assay [1] amounted to 1.1; in assay [2], 0.8.
